From ChEMBL document CHEMBL1154962, “Novel 6-N-arylcarboxamidopyrazolo[4,3-d]pyrimidin-7-one derivatives as potential anti-cancer agents” (2010)

test system: SK-OV-3; assay: Cytotoxicity against human SKOV3 cells at 100 uM after 2 days by sulforhodamine B assay; assay type: functional; conditions: SK-OV-3, 48 h
Method in brief: (§1)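 Five human cancer lines (HT-29, DU-145, A-549, SK-MEL-2, SK-OV-3) seeded at 3–7 × 10³ cells/well; compounds at 100 µM added in duplicate; 37 °C, 5% CO₂, two days. Fixed with formalin, SRB stained, washed with 1% acetic acid, dye solubilized in 10 mM unbuffered Tris base; OD at 520 nm. Read-out is % inhibition.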

| Compound | inhibition at 100 µM |
| --- | --- |
| O=C(Nn1c(-c2cccc([N+](=O)[O-])c2)nc2c(-c3ccc(F)cc3)n[nH]c2c1=O)c1cccnc1 | 19.3% |
| O=C(Nn1c(-c2cccc([N+](=O)[O-])c2)nc2c(-c3ccc(Cl)cc3)n[nH]c2c1=O)c1cccnc1 | 30.2% |
| COc1cccc(-c2nc3c(-c4ccc(C5CCNCC5)cc4)n[nH]c3c(=O)n2NC(=O)c2ccncc2)c1 | 18.2% |
| COc1cccc(-c2nc3c(-c4ccc(Cl)cc4)n[nH]c3c(=O)n2NC(=O)c2ccccc2)c1 | 81.7% |
| O=C(Nn1c(-c2cccc([N+](=O)[O-])c2)nc2c(CCc3ccccc3)n[nH]c2c1=O)c1cccnc1 | 30.1% |
| CCCc1n[nH]c2c(=O)n(NC(=O)c3ccncc3)c(-c3cccc([N+](=O)[O-])c3)nc12 | 15.1% |
| O=C(Nn1c(-c2cccc([N+](=O)[O-])c2)nc2c(-c3ccco3)n[nH]c2c1=O)c1cccnc1 | -0.61% |
| O=C(Nn1c(-c2cccc([N+](=O)[O-])c2)nc2c(-c3ccc(Cl)cc3)n[nH]c2c1=O)c1ccccc1 | 86.8% |
| CCCc1n[nH]c2c(=O)n(NC(=O)c3ccccc3)c(-c3cccc([N+](=O)[O-])c3)nc12 | 28.8% |
| O=C(Nn1c(-c2cccc([N+](=O)[O-])c2)nc2c(-c3ccc(F)cc3)n[nH]c2c1=O)c1ccccc1 | 77.7% |
| CC(C)Cc1n[nH]c2c(=O)n(NC(=O)c3ccncc3)c(-c3cccc([N+](=O)[O-])c3)nc12 | 35.8% |
| CCCc1n[nH]c2c(=O)n(NC(=O)c3ccccc3)c(-c3cccc(OC)c3)nc12 | 9.96% |
| O=C(Nn1c(-c2cccc([N+](=O)[O-])c2)nc2c(-c3ccco3)n[nH]c2c1=O)c1ccccc1 | 17.9% |
| COc1cccc(-c2nc3c(-c4ccco4)n[nH]c3c(=O)n2NC(=O)c2cccnc2)c1 | 25% |
| CCCc1n[nH]c2c(=O)n(NC(=O)c3ccncc3)c(-c3cccc(OC)c3)nc12 | 4.04% |
| COc1cccc(-c2nc3c(-c4ccc(Cl)cc4)n[nH]c3c(=O)n2NC(=O)c2ccncc2)c1 | 42.5% |

test system: HT-29; assay: Cytotoxicity against human HT-29 cells at 100 uM after 2 days by sulforhodamine B assay; assay type: functional; conditions: HT-29, 48 h; method in brief: as §1

| Compound | inhibition at 100 µM |
| --- | --- |
| O=C(Nn1c(-c2cccc([N+](=O)[O-])c2)nc2c(-c3ccc(F)cc3)n[nH]c2c1=O)c1cccnc1 | 24.7% |
| O=C(Nn1c(-c2cccc([N+](=O)[O-])c2)nc2c(-c3ccc(Cl)cc3)n[nH]c2c1=O)c1cccnc1 | 15.1% |
| COc1cccc(-c2nc3c(-c4ccc(C5CCNCC5)cc4)n[nH]c3c(=O)n2NC(=O)c2ccncc2)c1 | 28.1% |
| COc1cccc(-c2nc3c(-c4ccc(Cl)cc4)n[nH]c3c(=O)n2NC(=O)c2ccccc2)c1 | 87.3% |
| O=C(Nn1c(-c2cccc([N+](=O)[O-])c2)nc2c(CCc3ccccc3)n[nH]c2c1=O)c1cccnc1 | 20.1% |
| CCCc1n[nH]c2c(=O)n(NC(=O)c3ccncc3)c(-c3cccc([N+](=O)[O-])c3)nc12 | -0.83% |
| O=C(Nn1c(-c2cccc([N+](=O)[O-])c2)nc2c(-c3ccco3)n[nH]c2c1=O)c1cccnc1 | 11.7% |
| O=C(Nn1c(-c2cccc([N+](=O)[O-])c2)nc2c(-c3ccc(Cl)cc3)n[nH]c2c1=O)c1ccccc1 | 87.8% |
| CCCc1n[nH]c2c(=O)n(NC(=O)c3ccccc3)c(-c3cccc([N+](=O)[O-])c3)nc12 | 18.7% |
| O=C(Nn1c(-c2cccc([N+](=O)[O-])c2)nc2c(-c3ccc(F)cc3)n[nH]c2c1=O)c1ccccc1 | 92% |
| CCCc1n[nH]c2c(=O)n(NC(=O)c3ccccc3)c(-c3cccc(OC)c3)nc12 | 6.27% |
| O=C(Nn1c(-c2cccc([N+](=O)[O-])c2)nc2c(-c3ccco3)n[nH]c2c1=O)c1ccccc1 | 21.2% |
| COc1cccc(-c2nc3c(-c4ccco4)n[nH]c3c(=O)n2NC(=O)c2cccnc2)c1 | 12.8% |
| CCCc1n[nH]c2c(=O)n(NC(=O)c3ccncc3)c(-c3cccc(OC)c3)nc12 | 0.07% |
| COc1cccc(-c2nc3c(-c4ccc(Cl)cc4)n[nH]c3c(=O)n2NC(=O)c2ccncc2)c1 | 46% |

test system: DU-145; assay: Cytotoxicity against human DU145 cells at 100 uM after 2 days by sulforhodamine B assay; assay type: functional; conditions: DU-145, 48 h; method in brief: as §1

| Compound | inhibition at 100 µM |
| --- | --- |
| O=C(Nn1c(-c2cccc([N+](=O)[O-])c2)nc2c(-c3ccc(F)cc3)n[nH]c2c1=O)c1cccnc1 | 24.9% |
| O=C(Nn1c(-c2cccc([N+](=O)[O-])c2)nc2c(-c3ccc(Cl)cc3)n[nH]c2c1=O)c1cccnc1 | 31% |
| COc1cccc(-c2nc3c(-c4ccc(C5CCNCC5)cc4)n[nH]c3c(=O)n2NC(=O)c2ccncc2)c1 | 37% |
| COc1cccc(-c2nc3c(-c4ccc(Cl)cc4)n[nH]c3c(=O)n2NC(=O)c2ccccc2)c1 | 94.1% |
| O=C(Nn1c(-c2cccc([N+](=O)[O-])c2)nc2c(CCc3ccccc3)n[nH]c2c1=O)c1cccnc1 | 22.5% |
| CCCc1n[nH]c2c(=O)n(NC(=O)c3ccncc3)c(-c3cccc([N+](=O)[O-])c3)nc12 | 15.1% |
| O=C(Nn1c(-c2cccc([N+](=O)[O-])c2)nc2c(-c3ccco3)n[nH]c2c1=O)c1cccnc1 | 1.66% |
| O=C(Nn1c(-c2cccc([N+](=O)[O-])c2)nc2c(-c3ccc(Cl)cc3)n[nH]c2c1=O)c1ccccc1 | 94.2% |
| CCCc1n[nH]c2c(=O)n(NC(=O)c3ccccc3)c(-c3cccc([N+](=O)[O-])c3)nc12 | 27.8% |
| O=C(Nn1c(-c2cccc([N+](=O)[O-])c2)nc2c(-c3ccc(F)cc3)n[nH]c2c1=O)c1ccccc1 | 90.8% |
| CC(C)Cc1n[nH]c2c(=O)n(NC(=O)c3ccncc3)c(-c3cccc([N+](=O)[O-])c3)nc12 | 55.3% |
| CCCc1n[nH]c2c(=O)n(NC(=O)c3ccccc3)c(-c3cccc(OC)c3)nc12 | 23.6% |
| O=C(Nn1c(-c2cccc([N+](=O)[O-])c2)nc2c(-c3ccco3)n[nH]c2c1=O)c1ccccc1 | 16.1% |
| COc1cccc(-c2nc3c(-c4ccco4)n[nH]c3c(=O)n2NC(=O)c2cccnc2)c1 | 30.1% |
| CCCc1n[nH]c2c(=O)n(NC(=O)c3ccncc3)c(-c3cccc(OC)c3)nc12 | 4.04% |
| COc1cccc(-c2nc3c(-c4ccc(Cl)cc4)n[nH]c3c(=O)n2NC(=O)c2ccncc2)c1 | 54.4% |

test system: DU-145; assay: Growth inhibition of human DU145 cells after 2 days by MTT assay; assay type: functional; conditions: DU-145, 48 h
Method in brief: (§2)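 HT-29 and DU-145 cells seeded at 5 × 10⁴ cells/mL; serial concentrations added in duplicate; 37 °C, 5% CO₂, two days. MTT dye (Cell Titer96) for up to 4 h at 37 °C, then solubilization/stop mix overnight at room temperature; OD at 570 nm. GI₅₀ = concentration giving 50% growth inhibition; mean ± SEM of three or more experiments; doxorubicin as internal standard.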

| Compound | GI50 |
| --- | --- |
| COc1cccc(-c2nc3c(-c4ccc(Cl)cc4)n[nH]c3c(=O)n2NC(=O)c2ccccc2)c1 | 17.9 µM |
| O=C(Nn1c(-c2cccc([N+](=O)[O-])c2)nc2c(-c3ccc(Cl)cc3)n[nH]c2c1=O)c1ccccc1 | 17.1 µM |

test system: HT-29; assay: Growth inhibition of human HT-29 cells after 2 days by MTT assay; assay type: functional; conditions: HT-29, 48 h; method in brief: as §2

| Compound | GI50 |
| --- | --- |
| COc1cccc(-c2nc3c(-c4ccc(Cl)cc4)n[nH]c3c(=O)n2NC(=O)c2ccccc2)c1 | 20.4 µM |
| O=C(Nn1c(-c2cccc([N+](=O)[O-])c2)nc2c(-c3ccc(Cl)cc3)n[nH]c2c1=O)c1ccccc1 | 18.4 µM |

test system: SK-MEL-2; assay: Cytotoxicity against human SK-MEL-2 cells at 100 uM after 2 days by sulforhodamine B assay; assay type: functional; conditions: SK-MEL-2, 48 h; method in brief: as §1

| Compound | inhibition at 100 µM |
| --- | --- |
| O=C(Nn1c(-c2cccc([N+](=O)[O-])c2)nc2c(-c3ccc(F)cc3)n[nH]c2c1=O)c1cccnc1 | 24.5% |
| O=C(Nn1c(-c2cccc([N+](=O)[O-])c2)nc2c(-c3ccc(Cl)cc3)n[nH]c2c1=O)c1cccnc1 | 16.3% |
| COc1cccc(-c2nc3c(-c4ccc(C5CCNCC5)cc4)n[nH]c3c(=O)n2NC(=O)c2ccncc2)c1 | 23.4% |
| COc1cccc(-c2nc3c(-c4ccc(Cl)cc4)n[nH]c3c(=O)n2NC(=O)c2ccccc2)c1 | 84.9% |
| O=C(Nn1c(-c2cccc([N+](=O)[O-])c2)nc2c(CCc3ccccc3)n[nH]c2c1=O)c1cccnc1 | 28.5% |
| CCCc1n[nH]c2c(=O)n(NC(=O)c3ccncc3)c(-c3cccc([N+](=O)[O-])c3)nc12 | 14.2% |
| O=C(Nn1c(-c2cccc([N+](=O)[O-])c2)nc2c(-c3ccco3)n[nH]c2c1=O)c1cccnc1 | 19.2% |
| O=C(Nn1c(-c2cccc([N+](=O)[O-])c2)nc2c(-c3ccc(Cl)cc3)n[nH]c2c1=O)c1ccccc1 | 89% |
| CCCc1n[nH]c2c(=O)n(NC(=O)c3ccccc3)c(-c3cccc([N+](=O)[O-])c3)nc12 | 22.9% |
| O=C(Nn1c(-c2cccc([N+](=O)[O-])c2)nc2c(-c3ccc(F)cc3)n[nH]c2c1=O)c1ccccc1 | 88.5% |
| CC(C)Cc1n[nH]c2c(=O)n(NC(=O)c3ccncc3)c(-c3cccc([N+](=O)[O-])c3)nc12 | 38.7% |
| CCCc1n[nH]c2c(=O)n(NC(=O)c3ccccc3)c(-c3cccc(OC)c3)nc12 | 16.7% |
| O=C(Nn1c(-c2cccc([N+](=O)[O-])c2)nc2c(-c3ccco3)n[nH]c2c1=O)c1ccccc1 | 23% |
| COc1cccc(-c2nc3c(-c4ccco4)n[nH]c3c(=O)n2NC(=O)c2cccnc2)c1 | 34.1% |
| CCCc1n[nH]c2c(=O)n(NC(=O)c3ccncc3)c(-c3cccc(OC)c3)nc12 | 11.4% |
| COc1cccc(-c2nc3c(-c4ccc(Cl)cc4)n[nH]c3c(=O)n2NC(=O)c2ccncc2)c1 | 39.6% |

test system: A549; assay: Cytotoxicity against human A549 cells at 100 uM after 2 days by sulforhodamine B assay; assay type: functional; conditions: A549, 48 h; method in brief: as §1

| Compound | inhibition at 100 µM |
| --- | --- |
| O=C(Nn1c(-c2cccc([N+](=O)[O-])c2)nc2c(-c3ccc(F)cc3)n[nH]c2c1=O)c1cccnc1 | 28.8% |
| O=C(Nn1c(-c2cccc([N+](=O)[O-])c2)nc2c(-c3ccc(Cl)cc3)n[nH]c2c1=O)c1cccnc1 | 19.7% |
| COc1cccc(-c2nc3c(-c4ccc(C5CCNCC5)cc4)n[nH]c3c(=O)n2NC(=O)c2ccncc2)c1 | 32.4% |
| COc1cccc(-c2nc3c(-c4ccc(Cl)cc4)n[nH]c3c(=O)n2NC(=O)c2ccccc2)c1 | 81.8% |
| O=C(Nn1c(-c2cccc([N+](=O)[O-])c2)nc2c(CCc3ccccc3)n[nH]c2c1=O)c1cccnc1 | 19% |
| CCCc1n[nH]c2c(=O)n(NC(=O)c3ccncc3)c(-c3cccc([N+](=O)[O-])c3)nc12 | 9.95% |
| O=C(Nn1c(-c2cccc([N+](=O)[O-])c2)nc2c(-c3ccco3)n[nH]c2c1=O)c1cccnc1 | 1.51% |
| O=C(Nn1c(-c2cccc([N+](=O)[O-])c2)nc2c(-c3ccc(Cl)cc3)n[nH]c2c1=O)c1ccccc1 | 88.6% |
| CCCc1n[nH]c2c(=O)n(NC(=O)c3ccccc3)c(-c3cccc([N+](=O)[O-])c3)nc12 | 33.2% |
| O=C(Nn1c(-c2cccc([N+](=O)[O-])c2)nc2c(-c3ccc(F)cc3)n[nH]c2c1=O)c1ccccc1 | 80.7% |
| CCCc1n[nH]c2c(=O)n(NC(=O)c3ccccc3)c(-c3cccc(OC)c3)nc12 | 20.7% |
| O=C(Nn1c(-c2cccc([N+](=O)[O-])c2)nc2c(-c3ccco3)n[nH]c2c1=O)c1ccccc1 | 18.7% |
| COc1cccc(-c2nc3c(-c4ccco4)n[nH]c3c(=O)n2NC(=O)c2cccnc2)c1 | 14.9% |
| CCCc1n[nH]c2c(=O)n(NC(=O)c3ccncc3)c(-c3cccc(OC)c3)nc12 | 11.2% |
| COc1cccc(-c2nc3c(-c4ccc(Cl)cc4)n[nH]c3c(=O)n2NC(=O)c2ccncc2)c1 | 46% |
